# Assays:
# Format in all cases: functional
# IGROV-1 = test: Antiproliferative activity against human IGROV1 cells after 48 hrs by sulforhodamine B assay; details: IGROV-1, 48 h
# Outline: (§1)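 NCI 60-cell-line panel covering nine cancer types (leukemia, non-small cell lung, colon, CNS, melanoma, ovarian, renal, prostate, breast). Compounds were first tested at a single dose, then in a five-dose screen (series starting 0.01, 0.1 …) if they met NCI threshold criteria. Reported per line: GI50 (molar concentration inhibiting 50% net growth), TGI (total growth inhibition) and LC50 (50% net cell death).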
# K562 = test: Antiproliferative activity against human K562 cells after 48 hrs by sulforhodamine B assay; details: K562, 48 h; outline: as §1
# [1] = Antiproliferative activity against human Hs 578T cells after 48 hrs by sulforhodamine B assay; outline: as §1
# SNB-19 = test: Antiproliferative activity against human SNB19 cells after 48 hrs by sulforhodamine B assay; details: SNB-19, 48 h; outline: as §1
# SF-295 = test: Antiproliferative activity against human SF295 cells after 48 hrs by sulforhodamine B assay; details: SF-295, 48 h; outline: as §1
# OVCAR-8 = test: Antiproliferative activity against human OVCAR8 cells after 48 hrs by sulforhodamine B assay; details: OVCAR-8, 48 h; outline: as §1
# SK-OV-3 = test: Antiproliferative activity against human SKOV3 cells after 48 hrs by sulforhodamine B assay; details: SK-OV-3, 48 h; outline: as §1
# T47D = test: Antiproliferative activity against human T47D cells after 48 hrs by sulforhodamine B assay
# Outline: (§2)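 NCI 60-cell-line panel screen: single dose 10 µM first, then 5-dose testing (0.01, 0.1, … molar series). For each line, GI50 is the molar concentration giving 50% inhibition of net cell growth, TGI gives total inhibition of net growth, and LC50 gives 50% net cell death. Method follows the NCI DTP protocol.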
# BT-549 = test: Antiproliferative activity against human BT549 cells after 48 hrs by sulforhodamine B assay; details: BT-549, 48 h; outline: as §1
# HOP-62 = test: Antiproliferative activity against human HOP62 cells after 48 hrs by sulforhodamine B assay; details: HOP-62, 48 h; outline: as §1
# COLO 205 = test: Antiproliferative activity against human COLO205 cells after 48 hrs by sulforhodamine B assay; details: COLO 205, 48 h; outline: as §1
# ACHN = test: Antiproliferative activity against human ACHN cells after 48 hrs by sulforhodamine B assay; outline: as §1
# SW-620 = test: Antiproliferative activity against human SW620 cells after 48 hrs by sulforhodamine B assay; details: SW-620, 48 h; outline: as §2
# A549 = test: Antiproliferative activity against human A549 cells after 48 hrs by sulforhodamine B assay; details: A549, 48 h; outline: as §1
# NCI-H322M = test: Antiproliferative activity against human NCI-H322M cells after 48 hrs by sulforhodamine B assay; outline: as §1
# U-251 = test: Antiproliferative activity against human U251 cells after 48 hrs by sulforhodamine B assay; details: U-251, 48 h; outline: as §2
# KM12 = test: Antiproliferative activity against human KM12 cells after 48 hrs by sulforhodamine B assay; details: KM12, 48 h; outline: as §1
# [2] = Antiproliferative activity against human […] cells after 48 hrs by sulforhodamine B assay; outline: as §1
# SK-MEL-28 = test: Antiproliferative activity against human SK-MEL-28 cells after 48 hrs by sulforhodamine B assay; details: SK-MEL-28, 48 h; outline: as §1
# M14 = test: Antiproliferative activity against human M14 cells after 48 hrs by sulforhodamine B assay; details: M14, 48 h; outline: as §1
# SF-268 = test: Antiproliferative activity against human SF268 cells after 48 hrs by sulforhodamine B assay; details: SF-268, 48 h; outline: as §1
# EKVX = test: Antiproliferative activity against human EKVX cells after 48 hrs by sulforhodamine B assay; outline: as §1
# DU-145 = test: Antiproliferative activity against human DU145 cells after 48 hrs by sulforhodamine B assay; details: DU-145, 48 h; outline: as §1
# HCT-116 = test: Antiproliferative activity against human HCT116 cells after 48 hrs by sulforhodamine B assay; details: HCT-116, 48 h; outline: as §1
# CAKI-1 = test: Antiproliferative activity against human Caki1 cells after 48 hrs by sulforhodamine B assay; details: CAKI-1, 48 h; outline: as §1
# SK-MEL-2 = test: Antiproliferative activity against human SK-MEL-2 cells after 48 hrs by sulforhodamine B assay; details: SK-MEL-2, 48 h; outline: as §1
# HCC 2998 = test: Antiproliferative activity against human HCC2998 cells after 48 hrs by sulforhodamine B assay; details: HCC 2998, 48 h; outline: as §1
# Malme-3M = test: Antiproliferative activity against human MALME-3M cells after 48 hrs by sulforhodamine B assay; outline: as §1
# OVCAR-3 = test: Antiproliferative activity against human OVCAR3 cells after 48 hrs by sulforhodamine B assay; details: OVCAR-3, 48 h; outline: as §1
# NCI-H226 = test: Antiproliferative activity against human NCI-H226 cells after 48 hrs by sulforhodamine B assay; details: NCI-H226, 48 h; outline: as §1
# UACC-62 = test: Antiproliferative activity against human UACC62 cells after 48 hrs by sulforhodamine B assay; details: UACC-62, 48 h; outline: as §2
# [3] = read-out: LC50 (the source's name)
smiles,measurement,setting,value
Nc1ccc2c(c1)c(N)nn2C(=O)Nc1ccc(Cc2ccccc2)cc1,GI50,IGROV-1,16.4 µM
same,TGI,IGROV-1,54.1 µM
same,CC50,IGROV-1; [3],> 100 µM
same,GI50,K562,2.24 µM
same,LC50 (concentration causing 50% net cell death),K562,> 100 µM
same,TGI,K562,11.4 µM
same,GI50,[1],17.3 µM
same,TGI,[1],43 µM
same,CC50,[1]; [3],> 100 µM
same,GI50,SNB-19,13.9 µM
same,TGI,SNB-19,27.3 µM
same,CC50,SNB-19; [3],53.6 µM
same,GI50,SF-295,3.96 µM
same,LC50,SF-295,45.4 µM
same,TGI,SF-295,15.1 µM
same,GI50,OVCAR-8,20.2 µM
same,TGI,OVCAR-8,> 100 µM
same,CC50,OVCAR-8; [3],> 100 µM
same,GI50,SK-OV-3,15.3 µM
same,TGI,SK-OV-3,37.7 µM
same,CC50,SK-OV-3; [3],92.8 µM
same,GI50,T47D,5.8 µM
same,LC50 (concentration giving 50% net cell death),T47D,66 µM
same,TGI,T47D,22.8 µM
same,GI50,BT-549,14.6 µM
same,TGI,BT-549,33.5 µM
same,CC50,BT-549; [3],76.7 µM
same,GI50,HOP-62,11.2 µM
same,LC50 (concentration causing 50% net cell death),HOP-62,65.3 µM
same,TGI,HOP-62,27 µM
same,GI50,COLO 205,13.1 µM
same,LC50 (concentration causing 50% net cell death),COLO 205,53.9 µM
same,TGI,COLO 205,26.5 µM
same,GI50,ACHN,3.37 µM
same,TGI,ACHN,13.7 µM
same,CC50,ACHN; [3],39.6 µM
same,GI50,SW-620,4.48 µM
same,TGI,SW-620,18.7 µM
same,CC50,SW-620; [3],58.5 µM
same,GI50,A549,6.58 µM
same,TGI,A549,57.1 µM
same,CC50,A549; [3],> 100 µM
same,GI50,NCI-H322M,13 µM
same,TGI,NCI-H322M,27.5 µM
same,CC50,NCI-H322M; [3],58.3 µM
same,GI50,U-251,6.53 µM
same,LC50 (concentration giving 50% net cell death),U-251,52 µM
same,TGI,U-251,20.9 µM
same,GI50,KM12,3.34 µM
same,TGI,KM12,15.1 µM
same,CC50,KM12; [3],41.3 µM
same,GI50,[2],5.14 µM
same,TGI,[2],35 µM
same,CC50,[2]; [3],> 100 µM
same,GI50,SK-MEL-28,13.7 µM
same,TGI,SK-MEL-28,27.8 µM
same,CC50,SK-MEL-28; [3],56.2 µM
same,GI50,M14,4.59 µM
same,TGI,M14,17.8 µM
same,CC50,M14; [3],51.9 µM
same,GI50,SF-268,13 µM
same,TGI,SF-268,30.7 µM
same,CC50,SF-268; [3],72.5 µM
same,GI50,EKVX,14 µM
same,TGI,EKVX,36.7 µM
same,CC50,EKVX; [3],96.1 µM
same,GI50,DU-145,10.9 µM
same,TGI,DU-145,24 µM
same,CC50,DU-145; [3],52.6 µM
same,GI50,HCT-116,6.79 µM
same,LC50 (concentration causing 50% net cell death),HCT-116,50 µM
same,TGI,HCT-116,20.8 µM
same,GI50,CAKI-1,4.3 µM
same,TGI,CAKI-1,26.8 µM
same,CC50,CAKI-1; [3],> 100 µM
same,GI50,SK-MEL-2,26.1 µM
same,TGI,SK-MEL-2,48.5 µM
same,CC50,SK-MEL-2; [3],90.1 µM
same,GI50,HCC 2998,4.17 µM
same,TGI,HCC 2998,14.8 µM
same,CC50,HCC 2998; [3],40.9 µM
same,GI50,Malme-3M,18 µM
same,LC50 (concentration causing 50% net cell death),Malme-3M,> 100 µM
same,TGI,Malme-3M,89.8 µM
same,GI50,OVCAR-3,12.1 µM
same,TGI,OVCAR-3,28.3 µM
same,CC50,OVCAR-3; [3],66.7 µM
same,GI50,NCI-H226,16.1 µM
same,TGI,NCI-H226,38.3 µM
same,CC50,NCI-H226; [3],91.4 µM
same,GI50,UACC-62,2.9 µM
same,TGI,UACC-62,12.6 µM
same,CC50,UACC-62; [3],39.3 µM

# From ChEMBL document CHEMBL1649392, “Synthesis of substituted 3-amino-N-phenyl-1H-indazole-1-carboxamides endowed with antiproliferative activity” (Eur J Med Chem, 2011)
